From ChEMBL document CHEMBL1148068, “Bistramides A, B, C, D, and K: a new class of bioactive cyclic polyethers from Lissoclinum bistratum” (J Nat Prod, 1994)
Values after ≈ are worked out from the molar mass of the structure shown. Active and inactive are the calls of the source. The rule behind the calls is not given here.

Tests used:
KB = experiment: Cytotoxicity against human KB cells after 72 hrs by MTT assay; assay type: functional, cell-based
How it was run: (§1)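 Cells were seeded in microtiter plates at 0.1 × 10^3 cells/ml. Growth was estimated at 72 h by MTT conversion to formazan. Values are means of 3 experiments.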

P388 [1] = experiment: Cytotoxicity against mouse P388 cells after 72 hrs by MTT assay; assay type: functional, cell-based; details: P388, 72 h; how it was run: as §1
P388 [2] = experiment: Cytotoxicity against mouse doxorubicin resistant P388 cells after 72 hrs by MTT assay; assay type: functional, cell-based; details: P388, 72 h; how it was run: as §1
B16 = experiment: Cytotoxicity against mouse B16 cells after 72 hrs by MTT assay; assay type: functional, cell-based; details: B16, 72 h; how it was run: as §1
HT-29 = experiment: Cytotoxicity against human HT-29 cells after 72 hrs by MTT assay; assay type: functional, cell-based; details: HT-29, 72 h; how it was run: as §1
[3] = Cytotoxicity against human NSCLC-N6 cells after 72 hrs by MTT assay; assay type: functional, cell-based; details: NSCLC-N6, 72 h
How it was run: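 Cells originated from a nude-mouse graft and were cultured in RPMI 1640 with 5% fetal calf serum, penicillin, streptomycin and 2 mM glutamine. They were seeded in microtiter plates at 0.1 × 10^3 cells/ml. Growth was read by MTT-to-formazan conversion at 72 h. Values are means of 3 experiments.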

[4] = Cell cycle arrest in human NSCLC-N6 cells assessed as reduction in accumulation at S phase by flow cytometry; assay type: functional, cell-based
How it was run: (§2)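 NSCLC-N6 cells were grown in RPMI 1640 with 5% FCS, penicillin, streptomycin and 2 mM glutamine. 0.8 × 10^3 cells were cultured in flasks with or without compound for 48 h. Medium was removed and cells stained in situ with Vindelov solution. DNA content of 2000 nuclei was measured by flow cytometry to give DNA histograms.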

[5] = Cell cycle arrest in human NSCLC-N6 cells assessed as increase in accumulation at G2M phase by flow cytometry; assay type: functional, cell-based; how it was run: as §2
NSCLC-N6 = experiment: Induction of polyploidy in human NSCLC-N6 cells assessed as 4N chromosome levels at 1 ug/ml by DNA cytogram; assay type: functional, cell-based; how it was run: as §2
P388 [6] = experiment: Antitumor activity against mouse P388 cells xenografted mouse at 0.4 mg/kg, ip administered as 3 doses; assay type: functional; details: route intraperitoneal
[7] = Antitumor activity against human NSCLC-N6 cells xenografted mouse at 20 mg/kg, iv administered as 4 doses measured after 30 days; assay type: functional
How it was run: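 Nude mice carried sc NSCLC-N6 xenografts, serially passaged as mechanically dispersed tumour (about 1 g in 4.8 ml saline, 0.2 ml per mouse). Six mice per group were treated once tumours reached 50–200 mm3. Each received 20 mg/kg iv on days 1, 5, 9 and 11 (4 doses), in physiological saline with 2% DMSO.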

[8] = Cell cycle arrest in human NSCLC-N6 cells assessed as accumulation at G1 phase by flow cytometry; assay type: functional, cell-based; how it was run: as §2
[9] = Antitumor activity against human NSCLC-N6 cells xenografted mouse at 10 mg/kg/day, ip administered for 16 days measured after 30 days; assay type: functional; details: route intraperitoneal
How it was run: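 NSCLC-N6 tumour maintained by serial sc transplant in nude mice: 0.2 ml of a suspension from about 1 g of mechanically dispersed excised tumour in 4.8 ml sterile saline. Groups of six mice were treated once tumours reached 50–200 mm3. Dosing was 10 mg/kg ip daily on days 1–16, in physiological saline with 2% DMSO.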

For `C/C=C/C(=O)C[C@H]1CC[C@H](C)[C@H](CC(=O)NC[C@H](O)[C@H](C)C(=O)NCCC[C@H]2O[C@@]3(CCC[C@H](CC[C@H](C)/C=C(\C)[C@H](C)O)O3)CC[C@@H]2C)O1` [BISTRAMIDE A], the IC50 (KB) was 0.53 µg/mL (≈ 0.752 µM), the IC50 (P388 [1]) was 0.2 µg/mL (≈ 0.284 µM) and the IC50 (P388 [2]) was 0.05 µg/mL (≈ 0.0709 µM). The IC50 (B16) was 0.1 µg/mL (≈ 0.142 µM), the IC50 (HT-29) was 0.32 µg/mL (≈ 0.454 µM) and the IC50 [3] was 0.03 µg/mL (≈ 0.0426 µM). For the same compound, the Activity [4] was “Active”, the Activity [5] was “Active” and the Activity (NSCLC-N6) was “Active”. The T/C (P388 [6]) was 118%.
`CCCC(=O)CC1CCC(C)C(CC(=O)NCC(O)C(C)C(=O)NCCCC2OC3(CCCC(CCC(C)/C=C(\C)C(C)O)O3)CCC2C)O1` (stereo unspecified) [BISTRAMIDE B] gave an IC50 (KB) of 2.1 µg/mL (≈ 2.97 µM), an IC50 (P388 [1]) of 0.2 µg/mL (≈ 0.283 µM) and an IC50 (P388 [2]) of 1.16 µg/mL (≈ 1.64 µM). For the same compound, the IC50 (B16) was 1.2 µg/mL (≈ 1.7 µM), the IC50 (HT-29) was 0.71 µg/mL (≈ 1 µM) and the IC50 [3] was 0.32 µg/mL (≈ 0.453 µM). For the same compound, the Activity [4] was “Active”.
Work on `C/C=C/C(=O)C[C@H]1CC[C@H](C)[C@H](CC(=O)NC[C@H](O)[C@H](C)C(=O)NCCC[C@H]2O[C@@]3(CCC[C@@H](CC[C@H](C)/C=C(\C)C(C)=O)O3)CC[C@@H]2C)O1` [BISTRAMIDE C] yielded an IC50 (KB) of 0.65 µg/mL (≈ 0.925 µM), an IC50 (P388 [1]) of 0.02 µg/mL (≈ 0.0285 µM) and an IC50 (P388 [2]) of 0.05 µg/mL (≈ 0.0711 µM). The IC50 (B16) was 0.06 µg/mL (≈ 0.0854 µM), the IC50 (HT-29) was 0.5 µg/mL (≈ 0.711 µM) and the IC50 [3] was 0.05 µg/mL (≈ 0.0711 µM). The Activity [4] was “Active”.
For `C/C=C/[C@H](O)CC1CCC(C)C(CC(=O)NCC(O)C(C)C(=O)NCCCC2OC3(CCCC(CCC(C)/C=C(\C)C(C)O)O3)CCC2C)O1` (stereo partly specified) [BISTRAMIDE D], the IC50 (KB) was 10 µg/mL (≈ 14.1 µM), the IC50 (P388 [1]) was 0.36 µg/mL (≈ 0.509 µM) and the IC50 (P388 [2]) was 5.82 µg/mL (≈ 8.23 µM). The IC50 (B16) was 0.1 µg/mL (≈ 0.141 µM), the IC50 (HT-29) was 2.76 µg/mL (≈ 3.9 µM) and the IC50 [3] was 3.43 µg/mL (≈ 4.85 µM). The Activity [4] was “Active” and the T/C [7] was 53%.
With `C/C=C/C(O)C/C=C/CC(C)C(O)CC(=O)NCC(O)C(C)C(=O)NCCCC1OC2(CCCC(CCC(C)/C=C(\C)C(C)O)O2)CCC1C` (stereo unspecified) [BISTRAMIDE K] the IC50 (KB) was > 10 µg/mL, the IC50 (P388 [1]) was 0.57 µg/mL (≈ 0.806 µM) and the IC50 (P388 [2]) was > 10 µg/mL. It also gave an IC50 (B16) of 1.9 µg/mL (≈ 2.69 µM), an IC50 (HT-29) of 5.6 µg/mL (≈ 7.92 µM) and an IC50 [3] of 3.23 µg/mL (≈ 4.57 µM). The Activity [8] was “Active” and the T/C [9] was 49%.
Work on `Sc1ncnc2nc[nH]c12` [MERCAPTOPURINE ANHYDROUS] yielded an IC50 (KB) of 0.55 µg/mL (≈ 3.61 µM), an IC50 (P388 [1]) of 0.7 µg/mL (≈ 4.6 µM) and an IC50 (P388 [2]) of 0.26 µg/mL (≈ 1.71 µM). The IC50 (B16) was 0.8 µg/mL (≈ 5.26 µM), the IC50 (HT-29) was 0.87 µg/mL (≈ 5.72 µM) and the IC50 [3] was 0.79 µg/mL (≈ 5.19 µM).
